Source: ChEMBL document CHEMBL2321783, “Structure-activity relationships of peptides incorporating a bioactive reverse-turn heterocycle at the melanocortin receptors: identification of a 5800-fold mouse melanocortin-3 receptor (mMC3R) selective antagonist/partial agonist versus the mouse melanocortin-4 receptor (mMC4R)” (J Med Chem, 2013)

How the values were obtained:
Assay type in all cases: functional, cell-based
Details in all cases: hek293
Melanocortin receptor 5 = Melanocortin receptor 5 (Mus musculus, UniProt P41149); assay: Agonist activity at mouse MC5 receptor expressed in HEK293 cells after 6 hrs by cAMP-based beta-galactosidase reporter gene assay
How it was run: (§1)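 HEK-293 cells stably expressing the mouse receptor, kept in DMEM with 10% fetal calf serum, transfected with CRE/β-galactosidase reporter. Efficacy is relative to NDP-MSH on the same plate. EC50 is the mean of duplicate wells from three or more independent experiments, fitted by nonlinear least squares.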

Melanocortin receptor 4 = Melanocortin receptor 4 (Mus musculus, UniProt P56450); assay: Agonist activity at mouse MC4 receptor expressed in HEK293 cells after 6 hrs by cAMP-based beta-galactosidase reporter gene assay; how it was run: as §1
[1] = molecular target: Melanocyte-stimulating hormone receptor (Mus musculus, UniProt Q01727); assay: Agonist activity at mouse MC1 receptor expressed in HEK293 cells after 6 hrs by cAMP-based beta-galactosidase reporter gene assay; how it was run: as §1
Chain of Melanocyte-stimulating hormone receptor (Q01727 whole entry): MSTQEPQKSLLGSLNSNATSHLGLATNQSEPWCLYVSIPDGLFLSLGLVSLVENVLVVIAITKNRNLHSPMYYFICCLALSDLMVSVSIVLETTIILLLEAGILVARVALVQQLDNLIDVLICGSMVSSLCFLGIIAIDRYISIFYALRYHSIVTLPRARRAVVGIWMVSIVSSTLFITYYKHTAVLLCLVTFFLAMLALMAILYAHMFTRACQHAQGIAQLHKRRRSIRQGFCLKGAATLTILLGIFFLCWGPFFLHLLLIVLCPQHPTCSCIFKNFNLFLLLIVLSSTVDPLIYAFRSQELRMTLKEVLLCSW

Chain of Melanocortin receptor 4 (P56450 whole entry): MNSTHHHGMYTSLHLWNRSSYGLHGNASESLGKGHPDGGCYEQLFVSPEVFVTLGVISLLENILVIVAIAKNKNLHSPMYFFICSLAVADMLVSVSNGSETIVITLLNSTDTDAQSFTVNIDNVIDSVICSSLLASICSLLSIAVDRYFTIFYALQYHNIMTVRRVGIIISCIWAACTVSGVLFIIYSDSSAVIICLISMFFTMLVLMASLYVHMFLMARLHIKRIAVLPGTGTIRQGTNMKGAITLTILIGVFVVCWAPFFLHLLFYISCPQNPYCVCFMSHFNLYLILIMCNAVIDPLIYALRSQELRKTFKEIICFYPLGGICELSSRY
Chain of Melanocortin receptor 5 (P41149 whole entry): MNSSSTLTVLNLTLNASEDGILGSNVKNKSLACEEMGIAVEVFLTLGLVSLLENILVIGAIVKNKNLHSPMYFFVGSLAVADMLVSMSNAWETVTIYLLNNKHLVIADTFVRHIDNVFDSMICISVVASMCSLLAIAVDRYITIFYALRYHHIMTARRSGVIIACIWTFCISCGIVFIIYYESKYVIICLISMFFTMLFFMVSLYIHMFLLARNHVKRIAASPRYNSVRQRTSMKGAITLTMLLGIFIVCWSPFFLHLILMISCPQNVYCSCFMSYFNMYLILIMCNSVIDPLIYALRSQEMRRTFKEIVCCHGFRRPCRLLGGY

Row | EC50 (Melanocortin receptor 5) [µM] | EC50 (Melanocortin receptor 4) [µM] | EC50 [1] [µM] | Structure (SMILES)
1 | 0.125 | 0.21 | 0.08 | C[C@@H]1NC(=O)[C@H](CC(N)=O)NC(=O)[C@H](C)N2C[C@H](CCCNC(=N)N)NC(=O)[C@H](CSCC2=O)NC(=O)[C@@H](Cc2ccccc2)NC(=O)[C@H](Cc2c[nH]cn2)NC(=O)[C@@H](NC(=O)[C@@H](N)Cc2ccc(O)cc2)CSSC[C@@H](C(=O)N[C@@H](Cc2ccc(O)cc2)C(N)=O)NC(=O)[C@H](Cc2ccccc2)NC1=O
2 | 0.35 | 0.965 | 0.015 | C[C@@H]1NC(=O)[C@H](CC(N)=O)NC(=O)[C@H](Cc2c[nH]c3ccccc23)N2C[C@H](CCCCNC(=N)N)NC(=O)[C@H](CSCC2=O)NC(=O)[C@@H](Cc2ccccc2)NC(=O)[C@H](Cc2c[nH]cn2)NC(=O)[C@@H](NC(=O)[C@@H](N)Cc2ccc(O)cc2)CSSC[C@@H](C(=O)N[C@@H](Cc2ccc(O)cc2)C(N)=O)NC(=O)[C@H](Cc2ccccc2)NC1=O
3 | 0.205 | 0.13 | 0.0074 | C[C@@H]1NC(=O)[C@H](CC(N)=O)NC(=O)[C@H](Cc2c[nH]c3ccccc23)N2C[C@H](CCCNC(=N)N)NC(=O)[C@H](CSCC2=O)NC(=O)[C@@H](Cc2cccc3ccccc23)NC(=O)[C@H](Cc2c[nH]cn2)NC(=O)[C@@H](NC(=O)[C@@H](N)Cc2ccc(O)cc2)CSSC[C@@H](C(=O)N[C@@H](Cc2ccc(O)cc2)C(N)=O)NC(=O)[C@H](Cc2ccccc2)NC1=O
4 | 0.85 | 1.3 | 0.019 | C[C@@H]1NC(=O)[C@H](CC(N)=O)NC(=O)[C@H](Cc2c[nH]c3ccccc23)N2C[C@H](C)NC(=O)[C@H](CSCC2=O)NC(=O)[C@@H](Cc2ccccc2)NC(=O)[C@H](Cc2c[nH]cn2)NC(=O)[C@@H](NC(=O)[C@@H](N)Cc2ccc(O)cc2)CSSC[C@@H](C(=O)N[C@@H](Cc2ccc(O)cc2)C(N)=O)NC(=O)[C@H](Cc2ccccc2)NC1=O
5 | 0.415 | 0.29 | 0.00194 | C[C@@H]1NC(=O)[C@H](CC(N)=O)NC(=O)[C@H](Cc2c[nH]c3ccccc23)N2C[C@H](CCCNC(=N)N)NC(=O)[C@H](CSCC2=O)NC(=O)[C@@H](Cc2ccccc2)NC(=O)[C@H](Cc2ccccc2)NC(=O)[C@@H](NC(=O)[C@@H](N)Cc2ccc(O)cc2)CSSC[C@@H](C(=O)N[C@@H](Cc2ccc(O)cc2)C(N)=O)NC(=O)[C@H](Cc2ccccc2)NC1=O
6 | 0.46 | 0.42 | 0.03 | C[C@@H]1NC(=O)[C@H](CC(N)=O)NC(=O)[C@H](Cc2c[nH]c3ccccc23)N2C[C@H](CCCCN)NC(=O)[C@H](CSCC2=O)NC(=O)[C@@H](Cc2ccccc2)NC(=O)[C@H](Cc2c[nH]cn2)NC(=O)[C@@H](NC(=O)[C@@H](N)Cc2ccc(O)cc2)CSSC[C@@H](C(=O)N[C@@H](Cc2ccc(O)cc2)C(N)=O)NC(=O)[C@H](Cc2ccccc2)NC1=O
7 | 0.029 | 0.05 | 0.014 | C[C@@H]1NC(=O)[C@H](CC(N)=O)NC(=O)[C@@H](Cc2ccc3ccccc3c2)N2C[C@H](CCCNC(=N)N)NC(=O)[C@H](CSCC2=O)NC(=O)[C@@H](Cc2ccccc2)NC(=O)[C@H](Cc2c[nH]cn2)NC(=O)[C@@H](NC(=O)[C@@H](N)Cc2ccc(O)cc2)CSSC[C@@H](C(=O)N[C@@H](Cc2ccc(O)cc2)C(N)=O)NC(=O)[C@H](Cc2ccccc2)NC1=O
8 | 0.83 | 0.98 | 0.02 | C[C@@H]1NC(=O)[C@H](CC(N)=O)NC(=O)[C@H](Cc2ccc(-c3ccccc3)cc2)N2C[C@H](CCCNC(=N)N)NC(=O)[C@H](CSCC2=O)NC(=O)[C@@H](Cc2ccccc2)NC(=O)[C@H](Cc2c[nH]cn2)NC(=O)[C@@H](NC(=O)[C@@H](N)Cc2ccc(O)cc2)CSSC[C@@H](C(=O)N[C@@H](Cc2ccc(O)cc2)C(N)=O)NC(=O)[C@H](Cc2ccccc2)NC1=O
9 | 0.052 | 0.22 | 0.0062 | C[C@@H]1NC(=O)[C@H](CC(N)=O)NC(=O)[C@H](Cc2ccc3ccccc3c2)N2C[C@H](CCCNC(=N)N)NC(=O)[C@H](CSCC2=O)NC(=O)[C@@H](Cc2ccccc2)NC(=O)[C@H](Cc2c[nH]cn2)NC(=O)[C@@H](NC(=O)[C@@H](N)Cc2ccc(O)cc2)CSSC[C@@H](C(=O)N[C@@H](Cc2ccc(O)cc2)C(N)=O)NC(=O)[C@H](Cc2ccccc2)NC1=O
10 | 0.69 | 0.705 | 0.052 | C[C@@H]1NC(=O)[C@@H](NC(=O)[C@@H](N)Cc2ccc(O)cc2)CSSC[C@@H](C(=O)N[C@@H](Cc2ccc(O)cc2)C(N)=O)NC(=O)[C@H](Cc2ccccc2)NC(=O)[C@H](C)NC(=O)[C@H](CC(N)=O)NC(=O)[C@H](Cc2c[nH]c3ccccc23)N2C[C@H](CCCNC(=N)N)NC(=O)[C@H](CSCC2=O)NC(=O)[C@@H](Cc2ccccc2)NC1=O
11 | 0.046 | 0.19 | 0.0024 | C[C@@H]1NC(=O)[C@H](CC(N)=O)NC(=O)[C@H](Cc2c[nH]c3ccccc23)N2C[C@H](CCCN=C(N)N)NC(=O)[C@H](CSCC2=O)NC(=O)[C@@H](Cc2ccccc2)NC(=O)[C@H](Cc2cnc[nH]2)NC(=O)[C@@H](NC(=O)[C@@H](N)Cc2ccc(O)cc2)CSSC[C@@H](C(=O)N[C@@H](Cc2ccc(O)cc2)C(N)=O)NC(=O)[C@H](Cc2ccccc2)NC1=O
12 | 1.1 | 5.4 | 5 | C[C@@H]1NC(=O)[C@H](CC(N)=O)NC(=O)[C@H](Cc2c[nH]c3ccccc23)N2C[C@H](CCCNC(=N)N)NC(=O)[C@H](CSCC2=O)NC(=O)[C@@H]2CCCN2C(=O)[C@H](Cc2c[nH]cn2)NC(=O)[C@@H](NC(=O)[C@@H](N)Cc2ccc(O)cc2)CSSC[C@@H](C(=O)N[C@@H](Cc2ccc(O)cc2)C(N)=O)NC(=O)[C@H](Cc2ccccc2)NC1=O
13 | 0.27 | 0.24 | 0.032 | C[C@@H]1NC(=O)[C@H](CC(N)=O)NC(=O)[C@H](Cc2c[nH]c3ccccc23)N2C[C@H](CCCNC(=N)N)NC(=O)[C@H](CSCC2=O)NC(=O)[C@@H](Cc2ccccc2)NC(=O)[C@@H]2CCCN2C(=O)[C@@H](NC(=O)[C@@H](N)Cc2ccc(O)cc2)CSSC[C@@H](C(=O)N[C@@H](Cc2ccc(O)cc2)C(N)=O)NC(=O)[C@H](Cc2ccccc2)NC1=O
14 | 0.0098 | 0.02 | 0.0005 | C[C@@H]1NC(=O)[C@H](CC(N)=O)NC(=O)[C@H](Cc2c[nH]c3ccccc23)N2C[C@H](CCCNC(=N)N)NC(=O)[C@H](CSCC2=O)NC(=O)[C@@H](Cc2ccc(I)cc2)NC(=O)[C@H](Cc2c[nH]cn2)NC(=O)[C@@H](NC(=O)[C@@H](N)Cc2ccc(O)cc2)CSSC[C@@H](C(=O)N[C@@H](Cc2ccc(O)cc2)C(N)=O)NC(=O)[C@H](Cc2ccccc2)NC1=O
15 | 0.046 | 0.19 | 0.0087 | C[C@@H]1NC(=O)[C@H](CC(N)=O)NC(=O)[C@H](Cc2c[nH]c3ccccc23)N2C[C@H](CCCNC(=N)N)NC(=O)[C@H](CSCC2=O)NC(=O)[C@@H](Cc2ccc3ccccc3c2)NC(=O)[C@H](Cc2c[nH]cn2)NC(=O)[C@@H](NC(=O)[C@@H](N)Cc2ccc(O)cc2)CSSC[C@@H](C(=O)N[C@@H](Cc2ccc(O)cc2)C(N)=O)NC(=O)[C@H](Cc2ccccc2)NC1=O
16 | 0.087 | 0.76 | 0.0011 | C[C@@H]1NC(=O)[C@H](CC(N)=O)NC(=O)[C@H](Cc2c[nH]c3ccccc23)N2C[C@H](CCCNC(=N)N)NC(=O)[C@H](CSCC2=O)NC(=O)[C@@H](Cc2ccc(-c3ccccc3)cc2)NC(=O)[C@H](Cc2c[nH]cn2)NC(=O)[C@@H](NC(=O)[C@@H](N)Cc2ccc(O)cc2)CSSC[C@@H](C(=O)N[C@@H](Cc2ccc(O)cc2)C(N)=O)NC(=O)[C@H](Cc2ccccc2)NC1=O
